hiPSC survival: increases survival of single human iPS cells; hiPSC single-cell survival, ATPlite luminescence; 100% = ROCK inhibitor wells, 0% = DMSO; survival enhancement, % at 20 µM; 360,000 tested, 0.044% active; AID 602274; in the data active means survival enhancement above about 18%;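 further: cells exposed to compounds for 16 hours before the ATP read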
PfGluPho inh: PfG6PD (Plasmodium falciparum) enzyme inhibition. PfGluPho enzyme, NADPH resazurin-diaphorase fluorescence. inhibition, % at 20 µM. 350,000 tested, 0.78% active. AID 504690;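 active means inhibition reaching at least a set limit at 20 µM in the primary screen, cut at about 59% in these data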;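 further: 0% = DMSO wells with substrate and 100% = DMSO wells lacking glucose-6-phosphate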
APOBEC3A inh: blocks human APOBEC3A ssDNA deamination; inhibition, % at 20 µM; P31941; recombinant A3A, FAM/TAMRA ssDNA deamination fluorescence; AID 493011; 330,000 tested, 0.41% active;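 active means at least 40% inhibition at 20 µM here, with at most 30% in a related deaminase screen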;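 further: plate controls were A3A with DMSO for no effect and wells lacking A3A enzyme for full effect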
Target sequence (P31941 whole entry, looked up): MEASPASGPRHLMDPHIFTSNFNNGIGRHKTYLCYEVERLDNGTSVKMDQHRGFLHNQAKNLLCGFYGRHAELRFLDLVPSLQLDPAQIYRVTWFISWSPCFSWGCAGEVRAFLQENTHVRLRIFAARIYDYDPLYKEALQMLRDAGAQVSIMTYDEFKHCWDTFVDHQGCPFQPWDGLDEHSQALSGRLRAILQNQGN
HKDC1 inh: blocks human hexokinase HKDC1 activity; recombinant HKDC1, G6PDH/diaphorase resazurin coupled fluorescence; AID 493160; Q2TB90; 340,000 tested, 0.16% active; inhibition, % at 20 µM;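 active means inhibition above about 35% when tested at 20 µM, limit read from the data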;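 further: plate controls were DMSO wells with enzyme for no effect and DMSO wells lacking enzyme for full effect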
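Material: recombinant HKDC1 hexokinase; Amount: HKDC1 at 5 µg/mL; Medium: Tris pH 8.0 buffer with MgCl2, Tween-20, BSA, BME; Schedule: 90 min reaction incubation at room temperature, dark; Technique: coupled resazurin fluorescence, excitation 525 nm, emission 613 nm.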
APOBEC3G inh: APOBEC3G (human) deaminase inhibition; inhibition, % at 20 µM; Q9HC16; recombinant A3G, ssDNA deamination FAM/TAMRA fluorescence; 330,000 tested, 0.28% active;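 active means inhibition of at least 40% at 20 µM, with no more than 30% in the related APOBEC3A deaminase screen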;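 further: plate controls were DMSO wells with A3G for no effect and wells lacking A3G enzyme for full effect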
Target sequence (Q9HC16 whole entry, looked up): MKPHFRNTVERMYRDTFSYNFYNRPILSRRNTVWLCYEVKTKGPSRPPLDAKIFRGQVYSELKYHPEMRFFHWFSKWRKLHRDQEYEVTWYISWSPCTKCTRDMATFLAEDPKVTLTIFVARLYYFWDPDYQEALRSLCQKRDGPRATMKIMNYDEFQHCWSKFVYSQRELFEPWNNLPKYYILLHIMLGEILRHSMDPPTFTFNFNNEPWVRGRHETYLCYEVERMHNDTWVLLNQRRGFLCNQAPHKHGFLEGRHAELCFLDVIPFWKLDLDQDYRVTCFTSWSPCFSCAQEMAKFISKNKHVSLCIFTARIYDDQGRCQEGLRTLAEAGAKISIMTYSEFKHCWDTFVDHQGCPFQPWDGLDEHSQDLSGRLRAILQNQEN
PfG6PD confirm: confirmation of Plasmodium falciparum G6PD inhibitors; shares compounds with PfGluPho inh; 2,400 tested, 34% active; inhibition, % at 20 µM; recombinant PfGluPho, NADPH-diaphorase-resazurin fluorescence; AID 504753;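 active means inhibition of at least 50% at 20 µM in any single replicate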;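 further: 0% = DMSO with substrate and 100% = DMSO lacking glucose-6-phosphate substrate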
Diaph ctr 10uM: counter-screen for P. falciparum G6PD inhibitors: diaphorase inhibitors, oxidizers. inhibition, % at 20 µM. shares compounds with PfGluPho inh. diaphorase-coupled resazurin reduction, fluorescence, NADPH 10 uM. 820 tested, 39% active;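 active means average inhibition reaching 50% or more with the compound at 20 µM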;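 further: resorufin red fluorescence formed as diaphorase reduces resazurin using NADPH; 0% = DMSO with enzyme and 100% = DMSO without enzyme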
Diaph ctr 30uM: inhibits diaphorase or oxidizes, flagging false PfG6PD hits | shares compounds with PfGluPho inh | Diaphorase/resazurin coupled assay, resorufin fluorescence, 30 uM NADPH | inhibition, % at 20 µM | 820 tested, 29% active | AID 504863;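 active means inhibition averaging 50% or more, tested at 20 µM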;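 further: 0% = DMSO with enzyme and 100% = DMSO wells lacking diaphorase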
* marks the source's active call; other numbers are inactive results; x = no result given. Sampled rows, rich in hits. Any-hit rate of the full collection: about 1.4%.

SMILES | hiPSC survival | PfGluPho inh | APOBEC3A inh | HKDC1 inh | APOBEC3G inh | PfG6PD confirm | others
CCOC(=O)[C@@H]1[C@H]2COc3ccc(Br)cc3[C@@H]2N2C(=O)N(c3cccc(Cl)c3)C(=O)[C@@]12C | -1 | 14 | -4 | 1 | -7 | x
c1ccc(NC2=Nc3cccc4cccc2c34)cc1 | 0 | 48 | 2 | -1 | 0 | x
CCC(C)c1ccccc1OCCn1ccnc1 (stereo not drawn) | 0 | 70* | 2 | 2 | 7 | 56* | Diaph ctr 10uM=35;Diaph ctr 30uM=31
O=C(COC(=O)CSc1ccc([N+](=O)[O-])cc1)NCCCc1ccccc1 | 0 | 66* | -3 | 9 | -4 | -9
CCn1cc(/C=C(\NC(=O)c2ccccc2)C(=O)NCCCn2ccnc2)c2ccccc21 | 0 | 18 | x | x | x | x
O=C(N/N=C/c1ccc(N2CCOCC2)o1)c1cccc([N+](=O)[O-])c1 | 1 | 70* | 1 | 17 | 4 | -21
O=c1cnnc(N/N=C/c2ccccn2)[nH]1 | -1 | 46 | 2 | 6 | 1 | 27
CCCCCn1c(=O)c2ccccc2n2c(CCl)nnc12 | 0 | -19 | 2 | 18 | -4 | x
O=C1CCCC2=C1C(c1ccc(Cl)cc1)C1C(=O)c3ccccc3C1=N2 (stereo not drawn) | -2 | 72* | -2 | -1 | -4 | 36
COC(=O)c1c(-c2cccnc2)csc1NC(=O)c1cc(C)on1 | -3 | 62* | -3 | 1 | -6 | 16
O=C(COC(=O)c1cnccn1)c1ccc([N+](=O)[O-])cc1 | 0 | 79* | 0 | -4 | 1 | 68* | Diaph ctr 10uM=7;Diaph ctr 30uM=-17
COc1ccc(Nc2ccc3c(c2)=NC2(CCCCC2)[N+]=3[O-])cc1 | -5 | 78* | 1 | 24 | -9 | 14
Cc1cc(-n2c(C)cc(C(=O)COc3ccc(F)c(F)c3)c2C)no1 | 0 | 61* | -2 | 7 | -6 | 9
CCC(Oc1ccccc1)C(=O)Nc1nnc(S(=O)(=O)N2CCCC2)s1 (stereo not drawn) | -1 | -30 | -6 | 0 | -4 | x
CCCc1nn2c(=O)cc(CSCC(=O)Nc3ccc(C)cc3)nc2s1 | 0 | -11 | 0 | -7 | 5 | x
CC(C)Cc1nn2c(=O)cc(COc3ccc(NC(=O)c4ccco4)cc3)nc2s1 | 0 | -8 | 2 | 0 | -2 | x
O=C(CCCOc1ccc(Cl)cc1Cl)N/N=C/c1ccccc1 | 1 | 119* | 2 | -1 | -8 | 86* | Diaph ctr 10uM=88*;Diaph ctr 30uM=71*
O=C(COC(=O)c1cc2c(s1)CCCC2)Nc1ccc(Cl)cn1 | -1 | 2 | -1 | -4 | -1 | x
Cc1nn(-c2ccccc2)nc1C(=O)Nc1cccc(C(=O)NC2CC2)c1 | -3 | 7 | x | x | x | x
Cc1cc2nc3ccc(N(C)C)cc3nc2cc1N | -1 | 79* | 47 | 24 | 69 | 32
COc1ccc2[nH]c(=O)c(CNc3ccccc3C)cc2c1 | -1 | 47 | 2 | 14 | 7 | x
Cc1cc(O)c(C(C)C)cc1N=Cc1cc([N+](=O)[O-])ccc1O | 0 | 82* | 5 | 21 | 4 | 23
COc1cccc(NC(=S)NN=C2CCCCCC2)c1 | -1 | -2 | -2 | -28 | -8 | x
N#CC1=C2SCC(O)(c3ccccc3)N2C(=O)CC1c1ccccc1F (stereo not drawn) | -1 | 11 | -3 | 10 | -4 | x
CCc1ccc(C2CC(=O)N(c3ccc(F)cc3)C3=C2C(=O)OC3)cc1 (stereo not drawn) | 2 | -17 | -4 | 9 | -10 | x
SMILES | hiPSC survival | PfGluPho inh | APOBEC3A inh | HKDC1 inh | APOBEC3G inh | PfG6PD confirm | others
O=C(O)c1ccc(N2CC3CC(C2)c2cccc(=O)n2C3)c(NC(=S)Nc2ccc(Cl)cc2Cl)c1 (stereo not drawn) | -1 | 59* | -11 | -11 | -8 | 27
O=C1C=CC(=O)N1c1ccc(-c2nc3ccccc3o2)cc1 | 1 | 108* | x | x | x | 77* | Diaph ctr 10uM=-25;Diaph ctr 30uM=-3
O=C(CBr)c1ccc([N+](=O)[O-])c(CS(=O)(=O)c2ccc(Cl)cc2)c1 | 0 | 80* | -4 | 2 | -2 | 74* | Diaph ctr 10uM=30;Diaph ctr 30uM=16
NC(=S)N/N=C/c1ccc(-n2nncc2-c2ccc(Cl)cc2)cc1 | 1 | 73* | -4 | 8 | -11 | 22
COc1ccc(NC(=O)c2ccc3[nH]c(C)c(C)c3c2)cc1 | -1 | 68* | -2 | -1 | -2 | 28
COc1ccccc1/C=N/NC(=O)CSc1ccc2ccccc2n1 | 0 | 119* | -4 | 3 | -9 | 85* | Diaph ctr 10uM=97*;Diaph ctr 30uM=86*
O=C(COC(=O)c1cc(=O)[nH]c2ccccc12)c1cccs1 | -2 | -6 | 3 | 10 | -1 | x
CC12CCC(=O)N1C(C(=O)OCc1c(Cl)cccc1Cl)CS2 (stereo not drawn) | 0 | -14 | 1 | 0 | -7 | x
CCNc1ccc(Br)cc(C(=O)/C=C/c2ccc(Cl)cc2)c1=O | -2 | 58 | 20 | 12 | 13 | x
O=C(CNC(=O)c1cccs1)OCC(=O)c1ccccc1 | 0 | -7 | -4 | 4 | -8 | x
NC(=S)NN=Cc1nccc2ccccc12 | -3 | 80* | x | -22 | x | 38
CCc1ccc(N2CC(C(=O)OCC(=O)Nc3ccc(C(C)=O)cc3)CC2=O)cc1 (stereo not drawn) | 1 | 6 | 0 | 0 | -3 | x
CCNc1nc(NC(C)C)nc(NS(=O)(=O)c2ccc(Cl)cc2)n1 | 1 | 83* | -3 | 12 | -7 | 55* | Diaph ctr 10uM=63*;Diaph ctr 30uM=47
O=[N+]([O-])c1ccccc1-c1ccc(C(=S)N2CCN(c3ccccc3)CC2)o1 | 0 | 49 | -1 | 16 | 0 | x
CN(C)c1cccc2c1c(NC(=O)c1ccc(Cl)cc1)nn2C | 0 | 103* | -6 | 8 | -9 | 73* | Diaph ctr 10uM=31;Diaph ctr 30uM=52*
CCOC(=O)Nc1ccc(C)cc1NC(=O)OCC | 1 | 0 | 0 | -6 | -1 | x
CN(C)c1ccc(-c2csc(C(O)c3ccc(F)c(F)c3)n2)cc1 (stereo not drawn) | -1 | x | x | x | x | x
C=COC(=O)CSc1nc(-c2cccs2)ccc1C#N | 4 | -11 | 1 | -6 | -3 | x
Cc1cc(OCCn2nc(C(=O)O)c3ccccc3c2=O)ccc1C(C)C | -1 | 79* | 0 | 6 | -6 | 32
O=C1c2ccccc2-c2onc3c(N4CCN(CCO)CC4)cc(N4CCN(C(=O)c5ccco5)CC4)c1c23 | 0 | 75* | 3 | 24 | 4 | 35
COc1ccccc1NS(=O)(=O)c1ccc(C(=O)NCCCN2CCOCC2)cc1 | 0 | -12 | -2 | -3 | 7 | x
CCN1C(=NCC(C)C)N[C@@H](c2cccc(F)c2)C(C(=O)OC)=C1C | 3 | -8 | 78 | -3 | 42 | x
